The source made the active and inactive calls. No cut-off for these calls is given here.
What was measured:
Type in all cases: cell-based
[1] = target: Transient receptor potential cation channel subfamily V member 1 (Rattus norvegicus) (UniProt O35433); assay: Partial antagonist activity at rat TRPV1 expressed in HEK293 cells assessed as effect on proton-induced channel current at 1 uM and -60 mV holding potential co-treated with proton by whole-cell patch clamp method
How it was run: (§1)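 Proton-activated currents were recorded in rat TRPV1-expressing HEK293 cells held at −60 mV in whole-cell mode, with bath buffered to pH 6 with 10 mM MES, at ~25 °C. Peak current amplitude was the read-out.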

[2] = target: Transient receptor potential cation channel subfamily V member 1 (Rattus norvegicus) (UniProt O35433); assay: Partial antagonist activity at rat TRPV1 expressed in HEK293 cells assessed as inhibition of capsaicin-induced inward current at -60 mV holding potential pretreated for 180 secs prior to capsaicin addition in presence of extracellular calcium by whole-cell patch-clamp method
How it was run: (§2)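 HEK293 cells transiently expressing rat TRPV1 (EGFP cotransfected) were patched in whole-cell mode 1 day post-transfection. Cells were held at −60 mV in Ca2+-containing standard bath (pH 7.4) at ~25 °C. Capsaicin-evoked peak current amplitude was quantified. Sigmoidal curve fitting gave EC50 or IC50 values.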

[3] = target: Transient receptor potential cation channel subfamily V member 1 (Rattus norvegicus) (UniProt O35433); assay: Partial antagonist activity at rat TRPV1 expressed in HEK293 cells assessed as effect on capsaicin-induced inward current at 10 uM by whole-cell patch clamp method (reference value: -480.7 +/- 96.9 pA/pF); how it was run: as §2
[4] = target: Transient receptor potential cation channel subfamily V member 1 (Rattus norvegicus) (UniProt O35433); assay: Partial antagonist activity at rat TRPV1 expressed in HEK293 cells assessed as effect on capsaicin-induced inward current at 1 uM by whole-cell patch clamp method (reference value: -431 +/- 43.1 pA/pF); how it was run: as §2
[5] = target: Transient receptor potential cation channel subfamily V member 1 (Rattus norvegicus) (UniProt O35433); assay: Partial antagonist activity at rat TRPV1 expressed in HEK293 cells assessed as effect on capsaicin-induced inward current at 0.1 uM by whole-cell patch clamp method (reference value: -327.4 +/- 52.3 pA/pF); how it was run: as §2
[6] = target: Transient receptor potential cation channel subfamily V member 1 (Rattus norvegicus) (UniProt O35433); assay: Partial antagonist activity at rat TRPV1 expressed in HEK293 cells assessed as effect on capsaicin-induced inward current at 1 uM by whole-cell patch clamp method (reference value: -480.7 +/- 96.9 pA/pF); how it was run: as §2
[7] = target: Transient receptor potential cation channel subfamily V member 1 (Rattus norvegicus) (UniProt O35433); assay: Partial antagonist activity at rat TRPV1 expressed in HEK293 cells assessed as effect on capsaicin-induced inward current at 10 uM by whole-cell patch clamp method (reference value: -431 +/- 43.1 pA/pF); how it was run: as §2
[8] = target: Transient receptor potential cation channel subfamily V member 1 (Rattus norvegicus) (UniProt O35433); assay: Partial antagonist activity at rat TRPV1 expressed in HEK293 cells assessed as desensitization of capsaicin-induced inward current at 10 uM and -60 mV holding potential pretreated for 60 secs prior to capsaicin-challenge in absence of calcium by whole-cell patch-clamp method
How it was run: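 Whole-cell clamp at −60 mV was done on rat TRPV1-transfected HEK293 cells (1 day) using a calcium-free bath (5 mM EGTA, no CaCl2, pH 7.4) at ~25 °C. Capsaicin-evoked peak current was measured.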

[9] = target: Transient receptor potential cation channel subfamily V member 1 (Rattus norvegicus) (UniProt O35433); assay: (§3) Partial antagonist activity at rat TRPV1 expressed in HEK293 cells assessed as effect on capsaicin current density at 0.1 uM pretreated for 180 sec followed by capsaicin addition at -60 mV holding potential in presence of extracellular calcium by whole-cell patch-clamp method (reference value: -327.4 +/- 52.3 pA/pF); how it was run: as §2
[10] = target: Transient receptor potential cation channel subfamily V member 1 (Rattus norvegicus) (UniProt O35433); assay: Partial antagonist activity at rat TRPV1 expressed in HEK293 cells assessed as effect on capsaicin-induced inward current at 1 uM by whole-cell patch clamp method (reference value: -151.2 +/- 33 pA/pF); how it was run: as §2
[11] = target: Transient receptor potential cation channel subfamily V member 1 (Rattus norvegicus) (UniProt O35433); assay: Partial antagonist activity at rat TRPV1 expressed in HEK293 cells assessed as effect on capsaicin-induced inward current at 1 uM by whole-cell patch clamp method; how it was run: as §2
[12] = target: Transient receptor potential cation channel subfamily V member 1 (Rattus norvegicus) (UniProt O35433); assay: Partial antagonist activity at rat TRPV1 expressed in HEK293 cells assessed as effect on capsaicin-induced inward current at 0.6 uM by whole-cell patch clamp method (reference value: -7 +/- 2.6 pA/pF); how it was run: as §2
[13] = target: Transient receptor potential cation channel subfamily V member 1 (Rattus norvegicus) (UniProt O35433); assay: Partial antagonist activity at rat TRPV1 expressed in HEK293 cells assessed as effect on capsaicin-induced inward current at 0.6 uM by whole-cell patch clamp method (reference value: -151.2 +/- 33 pA/pF); how it was run: as §2
[14] = target: Transient receptor potential cation channel subfamily V member 1 (Rattus norvegicus) (UniProt O35433); assay: Partial antagonist activity at rat TRPV1 expressed in HEK293 cells assessed as effect on capsaicin-induced inward current at 10 uM by whole-cell patch clamp method; how it was run: as §2
[15] = target: Transient receptor potential cation channel subfamily V member 1 (Rattus norvegicus) (UniProt O35433); assay: Partial antagonist activity at rat TRPV1 expressed in HEK293 cells assessed as effect on capsaicin-induced inward current at 0.1 uM by whole-cell patch clamp method (reference value: -431 +/- 43.1 pA/pF); how it was run: as §2
[16] = target: Transient receptor potential cation channel subfamily V member 1 (Rattus norvegicus) (UniProt O35433); assay: Partial antagonist activity at rat TRPV1 expressed in HEK293 cells assessed as inhibition of proton-induced channel current at 1 or 50 uM and -60 mV holding potential pretreated for 60 secs prior to proton-challenge by whole-cell patch clamp method (reference value: 185.1 +/- 38.6 pA/pF); how it was run: as §1
[17] = target: Transient receptor potential cation channel subfamily V member 1 (Rattus norvegicus) (UniProt O35433); assay: as §3, with “0.5” for “0.1”; how it was run: as §2
[18] = target: Transient receptor potential cation channel subfamily V member 1 (Rattus norvegicus) (UniProt O35433); assay: Partial antagonist activity at rat TRPV1 expressed in HEK293 cells assessed as effect on capsaicin-induced inward current at 0.1 uM by whole-cell patch clamp method (reference value: -7 +/- 2.6 pA/pF); how it was run: as §2
[19] = target: Transient receptor potential cation channel subfamily V member 1 (Rattus norvegicus) (UniProt O35433); assay: Desensitization of rat TRPV1 expressed in HEK293 cells at 10 uM for 30 sec at -60 mV holding potential in presence of extracellular calcium by whole-cell patch clamp method
How it was run: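 Rat TRPV1 cDNA and an EGFP reporter were cotransfected into HEK293 cells, with recording 1 day later. Whole-cell voltage clamp was run at room temperature (~25 °C) in standard bath (2 mM CaCl2, pH 7.4) with a KCl/MgATP/EGTA pipette solution. Steps from −100 to +100 mV (100 ms) gave I–V curves. Agonist was applied until desensitization, and peak current was scored. EC50 came from a sigmoidal fit.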

[20] = target: Transient receptor potential cation channel subfamily V member 1 (Rattus norvegicus) (UniProt O35433); assay: Partial antagonist activity at rat TRPV1 expressed in HEK293 cells assessed as effect on capsaicin-induced inward current at 0.1 uM by whole-cell patch clamp method (reference value: -151.2 +/- 33 pA/pF); how it was run: as §2

Sequence of Transient receptor potential cation channel subfamily V member 1 (Rattus norvegicus) (O35433 whole entry): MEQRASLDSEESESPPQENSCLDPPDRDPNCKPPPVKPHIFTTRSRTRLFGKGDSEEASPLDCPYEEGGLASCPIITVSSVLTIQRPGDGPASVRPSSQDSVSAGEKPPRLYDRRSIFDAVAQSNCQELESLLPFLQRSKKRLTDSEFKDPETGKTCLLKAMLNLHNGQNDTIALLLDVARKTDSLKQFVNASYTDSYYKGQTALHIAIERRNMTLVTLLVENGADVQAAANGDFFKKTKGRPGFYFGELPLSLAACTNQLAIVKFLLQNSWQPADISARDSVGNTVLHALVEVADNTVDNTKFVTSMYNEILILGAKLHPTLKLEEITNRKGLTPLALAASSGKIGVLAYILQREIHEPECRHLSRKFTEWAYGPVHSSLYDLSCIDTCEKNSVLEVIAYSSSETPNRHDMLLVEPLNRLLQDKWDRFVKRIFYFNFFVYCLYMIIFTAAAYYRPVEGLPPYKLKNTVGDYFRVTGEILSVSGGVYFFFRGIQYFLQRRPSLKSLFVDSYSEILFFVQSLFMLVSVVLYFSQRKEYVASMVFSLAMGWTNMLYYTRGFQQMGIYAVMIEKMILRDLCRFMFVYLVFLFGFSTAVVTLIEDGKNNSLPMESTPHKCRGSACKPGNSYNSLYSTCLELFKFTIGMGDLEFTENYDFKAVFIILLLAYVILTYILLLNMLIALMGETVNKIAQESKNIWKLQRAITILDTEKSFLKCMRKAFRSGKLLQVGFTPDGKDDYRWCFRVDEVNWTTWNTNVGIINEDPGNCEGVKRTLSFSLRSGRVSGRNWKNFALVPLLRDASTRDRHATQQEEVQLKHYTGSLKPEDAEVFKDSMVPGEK

Question: Which results are given for `CN1c2ccccc2C(=O)N2CCc3c([nH]c4ccccc34)C21` (stereo not given)?
Answer: Activity [1]: -158 pA/pF; inhibition [2]: Dose-dependent effect; Activity [3]: -256 pA/pF; Activity [4]: -260 pA/pF; Activity [5]: -236 pA/pF; Activity [6]: -296 pA/pF; Activity [7]: -237 pA/pF; Activity [8]: Active; Activity [9]: -243 pA/pF; Activity [10]: -75 pA/pF; Activity [11]: -448 pA/pF; Activity [12]: -35.9 pA/pF; Activity [13]: -81.6 pA/pF; Activity [14]: -439 pA/pF; Activity [15]: -390 pA/pF; Activity [16]: -49.1 pA/pF; Activity [17]: -143 pA/pF; Activity [18]: -6.4 pA/pF; Activity [19]: Active; Activity [20]: -94.8 pA/pF

Source: ChEMBL document CHEMBL3856186, “Partial Activation and Inhibition of TRPV1 Channels by Evodiamine and Rutaecarpine, Two Major Components of the Fruits of Evodia rutaecarpa” (J Nat Prod, 2016)
